Published values collected from several papers.
Compare with care: the assays were run in different laboratories.
Target: Bone morphogenetic protein receptor type-2 (BMPR2, Homo sapiens, UniProt Q13873)
Sequence (Q13873 27-1038, as in one of the studies): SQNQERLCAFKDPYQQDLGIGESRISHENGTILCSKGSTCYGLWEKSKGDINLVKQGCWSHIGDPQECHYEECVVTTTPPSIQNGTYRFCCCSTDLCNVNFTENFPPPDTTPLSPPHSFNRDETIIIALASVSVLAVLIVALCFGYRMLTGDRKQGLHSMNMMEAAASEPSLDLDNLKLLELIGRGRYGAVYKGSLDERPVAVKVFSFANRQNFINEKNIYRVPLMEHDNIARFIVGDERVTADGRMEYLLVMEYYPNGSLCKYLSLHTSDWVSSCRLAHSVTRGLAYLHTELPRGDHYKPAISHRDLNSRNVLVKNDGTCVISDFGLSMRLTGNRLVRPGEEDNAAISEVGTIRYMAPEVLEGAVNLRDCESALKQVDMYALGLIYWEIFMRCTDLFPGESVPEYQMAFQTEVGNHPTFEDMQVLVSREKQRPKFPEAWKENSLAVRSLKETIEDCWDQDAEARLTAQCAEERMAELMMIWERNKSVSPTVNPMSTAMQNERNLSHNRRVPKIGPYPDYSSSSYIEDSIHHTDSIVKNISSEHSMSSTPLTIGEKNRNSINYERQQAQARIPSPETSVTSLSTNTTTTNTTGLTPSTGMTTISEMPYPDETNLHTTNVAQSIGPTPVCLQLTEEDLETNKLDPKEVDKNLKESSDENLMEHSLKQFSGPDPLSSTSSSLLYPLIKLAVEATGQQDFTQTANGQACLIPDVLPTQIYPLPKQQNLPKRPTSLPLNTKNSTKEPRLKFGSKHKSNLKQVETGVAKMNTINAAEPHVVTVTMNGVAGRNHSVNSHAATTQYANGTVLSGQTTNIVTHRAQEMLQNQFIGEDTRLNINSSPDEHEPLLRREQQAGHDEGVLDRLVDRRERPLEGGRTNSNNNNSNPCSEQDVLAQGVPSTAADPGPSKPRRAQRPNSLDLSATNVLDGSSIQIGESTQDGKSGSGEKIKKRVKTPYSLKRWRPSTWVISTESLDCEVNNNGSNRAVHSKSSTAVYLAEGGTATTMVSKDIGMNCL

The inhibition of C=CC(=O)N1CCC[C@@H](n2nc(-c3ccc(Oc4ccccc4)cc3)c3c(N)ncnc32)C1 is reported as 19% (enzyme activity; inhibitor; 1 µM).
For COc1ccc2oc(-c3ccc4nc(N)oc4c3)c/c(=N\c3ccccc3NC(=O)CCN)c2c1, the remaining binding was 104% (binding; 1 µM).
The remaining binding of Cc1ccc(NC(=O)c2ccnc(C(F)(F)F)c2)cc1-c1cc(OCCO)nc(N2CCOCC2)c1 is reported as 100% (binding; 1 µM).
The remaining binding of C1=C/COCc2cc(ccc2OCCN2CCCC2)Nc2nccc(n2)-c2cccc(c2)COC/1 is reported as 80% (binding; 0.1 µM).
For CC#CC(=O)N1CCC[C@H]1c1nc(-c2ccc(C(=O)Nc3ccccn3)cc2)c2c(N)nccn12, the inhibition was 0% (enzyme activity; inhibitor; 1 µM).
CCCCC(=O)Nc1ccc(-c2ccc3ncn(CCC)c(=O)c3c2)cn1 has a remaining binding of 100% (binding; competition with immobilised ligand; 0.5 µM).
C[C@H]1CC[C@H](n2c3cnccc3c3cnc(Nc4ccc5c(n4)CCN(C(=O)CO)C5)nc32)CC1 gave a remaining binding of 100% (binding; 1 µM).
N#Cc1ccc(NC(=O)Nc2ccccc2)cc1 has a remaining binding of 95% (cell-free assay; competition with immobilised ligand; 25 µM).
